In paper PMC7758886 (ACS Omega, 2020):

Tests used:
[1] = molecular target: CmorAlstRC ΔN-term mutant (Carausius morosus)
[2] = test system: endogenous β-AR (HEK293 cells); assay: Single-cell FRET microscopy of isoprenaline-stimulated cAMP production; format: cell-based; settings: 3 nM isoprenaline, continuous
Method in brief: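 HEK293 cells co-transfected (Effectene) with receptor and Epac-SH187 cAMP FRET sensor; medium changed 16 h post-transfection, reseeded on PLL-coated coverslips, imaged 36–48 h post-transfection. One cell per coverslip, continuously perfused with FRET buffer (HEPES, pH 7.35) and/or ligand. FRET = corrected YFP/CFP ratio, normalized to baseline; cAMP rise lowers FRET. Traces averaged over eight cells from 3 days.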

[3] = molecular target: Carausius morosus allatostatin-C receptor with C-terminal EYFP (CmorAlstRC-EYFP) (Carausius morosus); assay: FRET or BRET
CXCR4 = assay: FRET-based Gαi2 activation, 96-well plate, CXCR4; format: cell-based; settings: HEK293, Gαi2 FRET sensor, ± SD, three to four independent plate reader experiments
[4] = test system: β1 adrenergic receptor (β1AR); assay: Epac-S^H187 FRET cAMP production; format: cell-based; settings: HEK293, Epac-S^H187 sensor; at least three individual experiments
[5] = test system: α1A adrenergic receptor (α1AAR); assay: FRET-based Gαq activation, α1A adrenergic receptor; format: cell-based; settings: HEK293, 96-well

Compound “Drosophila melanogaster pGlu AST-C peptide (DmelASTC)” has a pEC50 of Gαi2 FRET sensor activation by DmelASTC, ΔN-term mutant, 96-well plates [1] of 8.47.
With CC(C)NCC(O)c1ccc(O)c(O)c1 (centres unmarked) [Iso, isoprenaline] the “FRET response, cAMP production” value [2] was “sharp decrease in FRET”.
With “human Gαi2-ECFP (from UniProt P04899 1-355) (natural protein)” the pEC50 of AST-C for the FRET change between CmorAlstRC-EYFP and Gαi2-ECFP [3] was 8.84, the tau of association (apparent, with 1 μM AST-C) [3] was 227 ms and the tau of dissociation (apparent, wash-off of 1 μM AST-C) [3] was 3.8 s.
“CXCL12: agonist of CXCR4, positive control for Gαi2 activation” was tested, and the “pEC50, Gαi2 activation” value (CXCR4) was 9.49 ± 0.1.
For NC[C@H](O)c1ccc(O)c(O)c1 [NE, Norepinephrine], the “change in FRET signal (cAMP production)” value [4] was “decreased the FRET response (increased the cAMP level) in a NE concentration-dependent manner” and the “Gαq FRET sensor activation” value [5] was “induced a concentration-dependent FRET decrease in the Gαq sensor”.
